In ChEMBL document CHEMBL4033793, “Potent and Selective Inhibitors of Human Sirtuin 5” (J Med Chem, 2018):
Starred links: 1 amine or outer side, 2 acyl side, 3 side chain; linkers in the order of their positions; H or OH if unused. Residues, ends and D or L forms follow the SMILES beside them. *: point of attachment. X2 = O=C(CCCC[C@@H]1SC[C@@H]2NC(=O)N[C@@H]21)NCCCOCCOCCOCCCN*; X65 = O=C(O)[C@H](CC(=O)*)SCc1cccc([N+](=O)[O-])c1; X35 = O=C(O)[C@@H](CC(=O)*)SCc1ccc(C(F)(F)F)cc1; X71 = O=C(O)[C@@H](CC(=O)*)SCc1cccc(C(F)(F)F)c1; X15 = CC(C)(C)c1ccc(CS[C@H](CC(=O)*)C(=O)O)cc1; X56 = Cc1cc(C)c(CS[C@H](CC(=O)*)C(=O)O)c(C)c1; X30 = COc1ccc(S[C@H](CC(=O)*)C(=O)O)cc1OC; X31 = O=C(O)[C@H](CC(=O)*)Sc1cccc(Cl)c1Cl; X38 = O=C(O)[C@H](CC(=O)*)Sc1cccc2ccccc12; X50 = O=C(O)[C@H](CC(=O)*)Sc1cc(Cl)ccc1Cl; X59 = O=C(O)[C@@H](CC(=O)*)SCc1ccc(Cl)cc1; X10 = Cc1noc(C)c1CCS[C@H](CC(=O)*)C(=O)O; X6 = Cc1noc(C)c1CCS[C@@H](CC(=O)*)C(=O)O; X70 = O=C(O)[C@H](CC(=O)*)Sc1cccc(Cl)c1; X26 = O=C(O)[C@@H](CC(=O)*)SCCc1ccccc1; X37 = O=C(O)[C@H](CC(=O)*)SCCCc1ccccc1; X53 = O=C(O)[C@H](CC(=O)*)Sc1ccccc1Cl; X40 = O=C(O)[C@H](CC(=O)*)SCc1ccccc1; X9 = O=C(O)C(CC(=O)*)Sc1ccc2ccccc2c1; X8 = O=C(O)[C@H](CC(=O)*)Sc1ccccc1; Suc = O=C(CCC(=O)[*:2])[*:1]; Bz = O=C(c1ccccc1)*

molecular target: T1, NAD-dependent protein deacylase sirtuin-5, mitochondrial (Homo sapiens, UniProt Q9NXA8); assay: Inhibition of human recombinant N-terminal Strep2-tagged SIRT5 expressed in Escherichia coli BL21 (DE3) using Abz-GVLK(glutaryl)AY(NO2)GV-NH2 as substrate in presence of NAD+ by fluorescence assay
T1 sequence (Q9NXA8 whole entry): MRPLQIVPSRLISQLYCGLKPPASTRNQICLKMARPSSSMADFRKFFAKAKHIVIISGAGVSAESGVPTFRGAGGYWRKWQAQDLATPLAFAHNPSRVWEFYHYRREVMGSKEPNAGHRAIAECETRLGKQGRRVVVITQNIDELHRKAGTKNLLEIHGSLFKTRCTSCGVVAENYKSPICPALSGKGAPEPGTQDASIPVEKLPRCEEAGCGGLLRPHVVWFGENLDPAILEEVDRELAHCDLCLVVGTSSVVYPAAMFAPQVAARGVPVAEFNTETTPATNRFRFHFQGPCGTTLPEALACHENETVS

Row | SMILES | IC50 [nM] | Ki [nM]
1 | CC(C)C[C@H](NC(=O)[C@@H](NC(=O)CNC(=O)CCC(=O)NCCCOCCOCCOCCCNC(=O)CCCC[C@@H]1SC[C@@H]2NC(=O)N[C@@H]21)C(C)C)C(=O)N[C@@H](CCCCNC(=O)CC(Sc1ccc2ccccc2c1)C(=O)O)C(=O)N[C@@H](CCC(=O)O)C(=O)N[C@@H](Cc1ccc(O)cc1)C(=O)NCC(=O)N[C@H](C(N)=O)C(C)C (stereo partly drawn) ({X2-Suc}-GVLK(X9)EYGV-NH2) | 91.1 | 
2 | CC(C)C[C@H](NC(=O)[C@@H](NC(=O)CNC(=O)c1ccccc1)C(C)C)C(=O)N[C@@H](CCCCNC(=O)C[C@@H](SCc1ccc(C(F)(F)F)cc1)C(=O)O)C(=O)N[C@@H](CCC(=O)O)C(=O)N[C@@H](Cc1ccc(O)cc1)C(=O)NCC(=O)N[C@H](C(N)=O)C(C)C (Bz-GVLK(X35)EYGV-NH2) | 2200 | 
3 | CC(C)C[C@H](NC(=O)[C@@H](NC(=O)CNC(=O)c1ccccc1)C(C)C)C(=O)N[C@@H](CCCCNC(=O)C[C@@H](SCc1ccc(Cl)cc1)C(=O)O)C(=O)N[C@@H](CCC(=O)O)C(=O)N[C@@H](Cc1ccc(O)cc1)C(=O)NCC(=O)N[C@H](C(N)=O)C(C)C (Bz-GVLK(X59)EYGV-NH2) | 1020 | 
4 | CC(C)C[C@H](NC(=O)[C@@H](NC(=O)CNC(=O)c1ccccc1)C(C)C)C(=O)N[C@@H](CCCCNC(=O)C[C@H](Sc1cccc(Cl)c1)C(=O)O)C(=O)N[C@@H](CCC(=O)O)C(=O)N[C@@H](Cc1ccc(O)cc1)C(=O)NCC(=O)N[C@H](C(N)=O)C(C)C (Bz-GVLK(X70)EYGV-NH2) | 120 | 
5 | CC(C)C[C@H](NC(=O)[C@@H](NC(=O)CNC(=O)c1ccccc1)C(C)C)C(=O)N[C@@H](CCCCNC(=O)C[C@H](Sc1ccccc1)C(=O)O)C(=O)N[C@@H](CCC(=O)O)C(=O)N[C@@H](Cc1ccc(O)cc1)C(=O)NCC(=O)N[C@H](C(N)=O)C(C)C (Bz-GVLK(X8)EYGV-NH2) | 274 | 135
6 | CC(C)C[C@H](NC(=O)[C@@H](NC(=O)CNC(=O)c1ccccc1)C(C)C)C(=O)N[C@@H](CCCCNC(=O)C[C@@H](SCc1cccc(C(F)(F)F)c1)C(=O)O)C(=O)N[C@@H](CCC(=O)O)C(=O)N[C@@H](Cc1ccc(O)cc1)C(=O)NCC(=O)N[C@H](C(N)=O)C(C)C (Bz-GVLK(X71)EYGV-NH2) | 1150 | 
7 | Cc1noc(C)c1CCS[C@H](CC(=O)NCCCC[C@H](NC(=O)[C@H](CC(C)C)NC(=O)[C@@H](NC(=O)CNC(=O)c1ccccc1)C(C)C)C(=O)N[C@@H](CCC(=O)O)C(=O)N[C@@H](Cc1ccc(O)cc1)C(=O)NCC(=O)N[C@H](C(N)=O)C(C)C)C(=O)O (Bz-GVLK(X10)EYGV-NH2) | 18500 | 
8 | CC(C)C[C@H](NC(=O)[C@@H](NC(=O)CNC(=O)c1ccccc1)C(C)C)C(=O)N[C@@H](CCCCNC(=O)C[C@H](SCc1ccccc1)C(=O)O)C(=O)N[C@@H](CCC(=O)O)C(=O)N[C@@H](Cc1ccc(O)cc1)C(=O)NCC(=O)N[C@H](C(N)=O)C(C)C (Bz-GVLK(X40)EYGV-NH2) | 336 | 
9 | CC(C)C[C@H](NC(=O)[C@@H](NC(=O)CNC(=O)c1ccccc1)C(C)C)C(=O)N[C@@H](CCCCNC(=O)C[C@H](Sc1cccc(Cl)c1Cl)C(=O)O)C(=O)N[C@@H](CCC(=O)O)C(=O)N[C@@H](Cc1ccc(O)cc1)C(=O)NCC(=O)N[C@H](C(N)=O)C(C)C (Bz-GVLK(X31)EYGV-NH2) | 715 | 
10 | CC(C)C[C@H](NC(=O)[C@@H](NC(=O)CNC(=O)c1ccccc1)C(C)C)C(=O)N[C@@H](CCCCNC(=O)C[C@H](Sc1cccc2ccccc12)C(=O)O)C(=O)N[C@@H](CCC(=O)O)C(=O)N[C@@H](Cc1ccc(O)cc1)C(=O)NCC(=O)N[C@H](C(N)=O)C(C)C (Bz-GVLK(X38)EYGV-NH2) | 95 | 
11 | Cc1noc(C)c1CCS[C@@H](CC(=O)NCCCC[C@H](NC(=O)[C@H](CC(C)C)NC(=O)[C@@H](NC(=O)CNC(=O)c1ccccc1)C(C)C)C(=O)N[C@@H](CCC(=O)O)C(=O)N[C@@H](Cc1ccc(O)cc1)C(=O)NCC(=O)N[C@H](C(N)=O)C(C)C)C(=O)O (Bz-GVLK(X6)EYGV-NH2) | 8750 | 
12 | CC(=O)N[C@@H](CC(C)C)C(=O)N[C@@H](CCCCNC(=O)CC(Sc1ccc2ccccc2c1)C(=O)O)C(=O)N[C@@H](C)C(N)=O (stereo partly drawn) | 1080 | 
13 | CC(C)C[C@H](NC(=O)[C@@H](NC(=O)CNC(=O)c1ccccc1)C(C)C)C(=O)N[C@@H](CCCCNC(=O)C[C@H](Sc1cc(Cl)ccc1Cl)C(=O)O)C(=O)N[C@@H](CCC(=O)O)C(=O)N[C@@H](Cc1ccc(O)cc1)C(=O)NCC(=O)N[C@H](C(N)=O)C(C)C (Bz-GVLK(X50)EYGV-NH2) | 295 | 
14 | CC(C)C[C@H](NC(=O)[C@@H](NC(=O)CNC(=O)c1ccccc1)C(C)C)C(=O)N[C@@H](CCCCNC(=O)C[C@H](Sc1ccccc1Cl)C(=O)O)C(=O)N[C@@H](CCC(=O)O)C(=O)N[C@@H](Cc1ccc(O)cc1)C(=O)NCC(=O)N[C@H](C(N)=O)C(C)C (Bz-GVLK(X53)EYGV-NH2) | 857 | 
15 | CC(C)C[C@H](NC(=O)[C@@H](NC(=O)CNC(=O)c1ccccc1)C(C)C)C(=O)N[C@@H](CCCCNC(=O)C[C@H](SCc1cccc([N+](=O)[O-])c1)C(=O)O)C(=O)N[C@@H](CCC(=O)O)C(=O)N[C@@H](Cc1ccc(O)cc1)C(=O)NCC(=O)N[C@H](C(N)=O)C(C)C (Bz-GVLK(X65)EYGV-NH2) | 2710 | 
16 | CC(=O)N[C@@H](CC(C)C)C(=O)N[C@@H](CCCCNC(=O)C[C@H](Sc1ccc2ccccc2c1)C(=O)O)C(=O)N[C@@H](C)C(N)=O | 350 | 
17 | Cc1cc(C)c(CS[C@H](CC(=O)NCCCC[C@H](NC(=O)[C@H](CC(C)C)NC(=O)[C@@H](NC(=O)CNC(=O)c2ccccc2)C(C)C)C(=O)N[C@@H](CCC(=O)O)C(=O)N[C@@H](Cc2ccc(O)cc2)C(=O)NCC(=O)N[C@H](C(N)=O)C(C)C)C(=O)O)c(C)c1 (Bz-GVLK(X56)EYGV-NH2) | 631 | 
18 | COc1ccc(S[C@H](CC(=O)NCCCC[C@H](NC(=O)[C@H](CC(C)C)NC(=O)[C@@H](NC(=O)CNC(=O)c2ccccc2)C(C)C)C(=O)N[C@@H](CCC(=O)O)C(=O)N[C@@H](Cc2ccc(O)cc2)C(=O)NCC(=O)N[C@H](C(N)=O)C(C)C)C(=O)O)cc1OC (Bz-GVLK(X30)EYGV-NH2) | 9080 | 
19 | CC(C)C[C@H](NC(=O)[C@@H](NC(=O)CNC(=O)c1ccccc1)C(C)C)C(=O)N[C@@H](CCCCNC(=O)C[C@H](SCCCc1ccccc1)C(=O)O)C(=O)N[C@@H](CCC(=O)O)C(=O)N[C@@H](Cc1ccc(O)cc1)C(=O)NCC(=O)N[C@H](C(N)=O)C(C)C (Bz-GVLK(X37)EYGV-NH2) | 1130 | 
20 | CC(C)C[C@H](NC(=O)[C@@H](NC(=O)CNC(=O)c1ccccc1)C(C)C)C(=O)N[C@@H](CCCCNC(=O)C[C@@H](SCCc1ccccc1)C(=O)O)C(=O)N[C@@H](CCC(=O)O)C(=O)N[C@@H](Cc1ccc(O)cc1)C(=O)NCC(=O)N[C@H](C(N)=O)C(C)C (Bz-GVLK(X26)EYGV-NH2) | 592 | 
21 | CC(C)C[C@H](NC(=O)[C@@H](NC(=O)CNC(=O)c1ccccc1)C(C)C)C(=O)N[C@@H](CCCCNC(=O)C[C@@H](SCc1ccc(C(C)(C)C)cc1)C(=O)O)C(=O)N[C@@H](CCC(=O)O)C(=O)N[C@@H](Cc1ccc(O)cc1)C(=O)NCC(=O)N[C@H](C(N)=O)C(C)C (Bz-GVLK(X15)EYGV-NH2) | 1240 | 

molecular target: T1, NAD-dependent protein deacylase sirtuin-5, mitochondrial; assay: Competitive inhibition of human recombinant N-terminal Strep2-tagged SIRT5 expressed in Escherichia coli BL21 (DE3) using Abz-GVLK(glutaryl)AY(NO2)GV-NH2 as substrate in presence of NAD+ by fluorescence assay
Outline: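 Continuous trypsin-coupled fluorescence assay at 37°C: 10 nM SIRT5, 500 µM NAD+, 500 nM trypsin, 5% DMSO, 0.025-5 µM substrate, 0.01-20 µM inhibitor. Buffer: 20 mM Tris, 150 mM NaCl, 5 mM MgCl2, pH 7.8. Excitation 320 nm, emission 420 nm. Measured in duplicate; IC50 determined at 0.03 µM substrate by log(inhibitor) vs normalized response fit.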

Row | SMILES | Ki [nM]
22 | CC(C)C[C@H](NC(=O)[C@@H](NC(=O)CNC(=O)CCC(=O)NCCCOCCOCCOCCCNC(=O)CCCC[C@@H]1SC[C@@H]2NC(=O)N[C@@H]21)C(C)C)C(=O)N[C@@H](CCCCNC(=O)CC(Sc1ccc2ccccc2c1)C(=O)O)C(=O)N[C@@H](CCC(=O)O)C(=O)N[C@@H](Cc1ccc(O)cc1)C(=O)NCC(=O)N[C@H](C(N)=O)C(C)C (stereo partly drawn) ({X2-Suc}-GVLK(X9)EYGV-NH2) | 83.2
